Results from ChEMBL document CHEMBL4689842, “EUbOPEN Chemogenomics Library wave 1” (2021).
“And” between values parts separate entries of the source, which are not always exact repeats. Identical values can stand only once.

Test system: U2OS
Assay: Multiplex assay against U2OS
Type: toxicity, cell-based
Settings: human
Method in brief: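 Imaging took place on a CQ1 microscope at 37°C and 5% CO2 once compound had been added to live cells stained at seeding with Hoechst33342, BioTracker Green Microtubule Cytoskeleton Dye, MitoTracker Red and Annexin V Alexa Fluor 680. CellPathfinder machine-learning gating classed cells as Hoechst high-intensity objects or normal cells, classed normal cells as having healthy, pyknosed or fragmented nuclei, and classed pyknosed cells as mitotic or apoptotic. Tubulin, mitochondrial-mass and membrane-permeability phenotypes are per cents of the healthy-nucleus cells.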

[1] = 12 h, 10 µM, compound concentration 10 uM, replicate 1
[2] = 12 h, 10 µM, compound concentration 10 uM, replicate 2
[3] = 24 h, 10 µM, compound concentration 10 uM, replicate 1
[4] = 24 h, 10 µM, compound concentration 10 uM, replicate 2
[5] = 12 h, 1 µM, compound concentration 1 uM, replicate 1
[6] = 12 h, 1 µM, compound concentration 1 uM, replicate 2
[7] = 24 h, 1 µM, compound concentration 1 uM, replicate 1
[8] = 24 h, 1 µM, compound concentration 1 uM, replicate 2
[9] = 48 h, 10 µM, compound concentration 10 uM, replicate 1
[10] = 48 h, 10 µM, compound concentration 10 uM, replicate 2

## CN1C(=O)c2sccc2N(C)c2nc(Nc3ccc(S(N)(=O)=O)cc3)ncc21
[1]
  Population Apoptotic (%): 30% and 31%
  Population Fragmented Nuclei (%): 5% and 4%
  Population Healthy Nuclei (%): 88% and 84%
  Population Hoechst High Intensity Objects (%): 1%
  Population Membrane Permeable-Phenotype (%): 14% and 7%
  Population Mitochondria Different-Phenotype (%): 17% and 22%
  Population Mitotic Cells (%): 70% and 68%
  Population Normal (%): 98%
  Population Pyknosed Nuclei (%): 5% and 10%
  Population Tubulin-Different-Phenotype (%): 15% and 31%
  Total Cell Count: 144 and 172
[2]
  Population Fragmented Nuclei (%): 6% and 13%
  Population Healthy Nuclei (%): 83% and 78%
  Population Hoechst High Intensity Objects (%): 8% and 19%
  Population Membrane Permeable-Phenotype (%): 19% and 8%
  Population Mitochondria Different-Phenotype (%): 36% and 35%
  Population Mitotic Cells (%): 90% and 66%
  Population Normal (%): 91% and 80%
  Population Pyknosed Nuclei (%): 9% and 7%
  Population Tubulin-Different-Phenotype (%): 18% and 21%
  Total Cell Count: 94 and 98
[3]
  Population Apoptotic (%): 28% and 42%
  Population Fragmented Nuclei (%): 4% and 6%
  Population Healthy Nuclei (%): 92% and 84%
  Population Hoechst High Intensity Objects (%): 0% and 1%
  Population Membrane Permeable-Phenotype (%): 7% and 6%
  Population Mitochondria Different-Phenotype (%): 15% and 44%
  Population Mitotic Cells (%): 71% and 57%
  Population Normal (%): 99% and 98%
  Population Pyknosed Nuclei (%): 2% and 9%
  Population Tubulin-Different-Phenotype (%): 42%
  Total Cell Count: 142 and 237
[4]
  Population Fragmented Nuclei (%): 9% and 12%
  Population Healthy Nuclei (%): 80%
  Population Hoechst High Intensity Objects (%): 8% and 12%
  Population Membrane Permeable-Phenotype (%): 11%
  Population Mitochondria Different-Phenotype (%): 57% and 27%
  Population Mitotic Cells (%): 63% and 100%
  Population Normal (%): 91% and 87%
  Population Pyknosed Nuclei (%): 10% and 3%
  Population Tubulin-Different-Phenotype (%): 17% and 40%
  Total Cell Count: 112 and 90

## NC(=O)Nc1cc(-c2cccc(F)c2)sc1C(=O)N[C@H]1CCCNC1 [AZD-7762]
[5]
  Population Apoptotic (%): 25%
  Population Fragmented Nuclei (%): 7%
  Population Hoechst High Intensity Objects (%): 3%
  Population Membrane Permeable-Phenotype (%): 9%
  Population Mitochondria Different-Phenotype (%): 17%
  Population Mitotic Cells (%): 75%
  Population Normal (%): 96%
  Population Pyknosed Nuclei (%): 10%
  Total Cell Count: 157
[6]
  Population Apoptotic (%): 0%
  Population Fragmented Nuclei (%): 8%
  Population Healthy Nuclei (%): 81%
  Population Hoechst High Intensity Objects (%): 15%
  Population Membrane Permeable-Phenotype (%): 13%
  Population Mitochondria Different-Phenotype (%): 10%
  Population Mitotic Cells (%): 100%
  Population Normal (%): 84%
  Population Pyknosed Nuclei (%): 9%
  Population Tubulin-Different-Phenotype (%): 26%
  Total Cell Count: 110
[1]
  Population Apoptotic (%): 25% and 43%
  Population Fragmented Nuclei (%): 28%
  Population Healthy Nuclei (%): 28% and 20%
  Population Hoechst High Intensity Objects (%): 3% and 12%
  Population Membrane Permeable-Phenotype (%): 19% and 8%
  Population Mitochondria Different-Phenotype (%): 15% and 20%
  Population Mitotic Cells (%): 74% and 56%
  Population Normal (%): 96% and 87%
  Population Pyknosed Nuclei (%): 49% and 50%
  Population Tubulin-Different-Phenotype (%): 17% and 11%
  Total Cell Count: 189 and 194
[2]
  Population Apoptotic (%): 46% and 22%
  Population Fragmented Nuclei (%): 22% and 25%
  Population Healthy Nuclei (%): 25% and 32%
  Population Hoechst High Intensity Objects (%): 5% and 11%
  Population Membrane Permeable-Phenotype (%): 21% and 20%
  Population Mitotic Cells (%): 53% and 77%
  Population Normal (%): 94% and 88%
  Population Pyknosed Nuclei (%): 52% and 41%
  Total Cell Count: 79 and 84
[7]
  Population Apoptotic (%): 40%
  Population Fragmented Nuclei (%): 15%
  Population Healthy Nuclei (%): 52%
  Population Hoechst High Intensity Objects (%): 6%
  Population Membrane Permeable-Phenotype (%): 16%
  Population Mitochondria Different-Phenotype (%): 21%
  Population Mitotic Cells (%): 60%
  Population Normal (%): 93%
  Population Pyknosed Nuclei (%): 32%
  Population Tubulin-Different-Phenotype (%): 35%
  Total Cell Count: 150
[8]
  Population Apoptotic (%): 37%
  Population Fragmented Nuclei (%): 7%
  Population Healthy Nuclei (%): 51%
  Population Hoechst High Intensity Objects (%): 18%
  Population Membrane Permeable-Phenotype (%): 7%
  Population Mitotic Cells (%): 62%
  Population Normal (%): 81%
  Population Pyknosed Nuclei (%): 40%
  Population Tubulin-Different-Phenotype (%): 34%
  Total Cell Count: 97
[3]
  Population Apoptotic (%): 81% and 85%
  Population Healthy Nuclei (%): 7%
  Population Hoechst High Intensity Objects (%): 9% and 10%
  Population Mitochondria Different-Phenotype (%): 46% and 78%
  Population Mitotic Cells (%): 18% and 14%
  Population Normal (%): 90% and 89%
  Population Pyknosed Nuclei (%): 47% and 70%
  Total Cell Count: 185 and 189
[4]
  Population Apoptotic (%): 92% and 70%
  Population Fragmented Nuclei (%): 16% and 21%
  Population Healthy Nuclei (%): 16% and 18%
  Population Hoechst High Intensity Objects (%): 20% and 11%
  Population Membrane Permeable-Phenotype (%): 100% and 64%
  Population Mitochondria Different-Phenotype (%): 80% and 57%
  Population Normal (%): 80% and 88%
  Population Pyknosed Nuclei (%): 66% and 59%
  Population Tubulin-Different-Phenotype (%): 90% and 64%
  Total Cell Count: 75 and 84
[9]
  Population Apoptotic (%): 95%
  Population Fragmented Nuclei (%): 38%
  Population Healthy Nuclei (%): 1%
  Population Hoechst High Intensity Objects (%): 15%
  Population Membrane Permeable-Phenotype (%): 0%
  Population Mitochondria Different-Phenotype (%): 33%
  Population Mitotic Cells (%): 4%
  Population Normal (%): 84%
  Population Pyknosed Nuclei (%): 59%
  Population Tubulin-Different-Phenotype (%): 33%
  Total Cell Count: 188
[10]
  Population Apoptotic (%): 100%
  Population Fragmented Nuclei (%): 16%
  Population Healthy Nuclei (%): 44%
  Population Hoechst High Intensity Objects (%): 21%
  Population Membrane Permeable-Phenotype (%): 100%
  Population Mitochondria Different-Phenotype (%): 92%
  Population Mitotic Cells (%): 0%
  Population Normal (%): 78%
  Population Pyknosed Nuclei (%): 38%
  Population Tubulin-Different-Phenotype (%): 96%
  Total Cell Count: 75
